Measured values of several laboratories.
Lines come from different studies, so protocols differ.

| Structure (SMILES) | host | medium | route | dose | time | setting | concentration |
| --- | --- | --- | --- | --- | --- | --- | --- |
| Cc1noc(C)c1Cn1cc(N2C(=O)N(Cc3cccc(O)c3)C(C)(C)C2=O)cn1 | male Sprague-Dawley rat | plasma | oral | 100 mg/kg | 24 h | single dose | 0 ng/mL |
| COc1cccc(-c2n[nH]c(SCc3ccccn3)n2)c1OC | male Sprague-Dawley rat | plasma | oral | 30 mg/kg | 2 h | single dose | 9750 ng/mL |
| COc1ccc2c(=O)n(C)c(-c3ccccc3)nc2c1 | male Sprague-Dawley rat | lung | oral | 30 mg/kg | 30 min | – | 2.5 ng/mL |
| Cc1noc(C)c1Cn1cc(N2C(=O)CN(Cc3cccc(O)c3)C2=O)cn1 | male Sprague-Dawley rat | plasma | oral | 100 mg/kg | 4 h | – | 42.5 ng/mL |
| COc1nc(-c2cc(C)c(N[C@@H](C)c3cc(F)cc(F)c3)nn2)ccc1-n1cnc(C)c1 | male Sprague-Dawley rat | CSF | oral | 5 mg/kg | 4 h | multiple doses, once daily | 15.3 ng/mL |
| Cc1ccc(-c2cc(C(F)(F)F)nn2-c2ccc(S(N)(=O)=O)cc2)cc1 | male Sprague-Dawley rat | plasma | oral | 20 mg/kg | 8 h | – | 910 nM |
| CCOC(=O)[C@@]12C[C@@H]1[C@@H](n1ccc3c(NC)nc(C#Cc4ccc(Cl)s4)nc31)[C@H](O)[C@@H]2O | male Sprague-Dawley rat | plasma | oral | 3 mg/kg | 30 min | – | 48.4 ng/mL |
| CCc1cc(-c2noc(-c3cc(OC)nc(C4CCCC4)c3)n2)cc(C)c1OC[C@@H](O)CO | Wistar rat | plasma | oral | 0.3 mg/kg | 24 h | single dose | 5 ng/mL |
| CCCOc1ccc(OC)c(F)c1C(=O)c1ccc(C(=O)N[C@@H]2CNC[C@H]2NC(=O)c2ccc3[nH]ncc3c2)cc1 | rat | plasma | intravenous | 559 µg | 10 min | single dose | 470 ng/mL |
